Here are results for two compounds from PMC4212002 (Molecular Pharmaceutics, 2014).

Positions of bridges follow the written chain, without caps; N, C: chain ends. Residues, ends and D or L forms follow the SMILES beside them.

A short description of one series: Biodistribution study. It counts as in vivo, mouse. The note with it: nude, mouse, iv, total radioactivity. Put shortly:
(§1)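 Female athymic nude mice bore s.c. right-shoulder xenografts (~1 × 10^7 U87MG cells in 100 μL PBS, grown 2–3 weeks to 0.5–1 cm). The radiofluorinated peptide (1.85–3.7 MBq) was given via tail vein; mice were killed 0.5–2.5 h p.i. Tissues were weighed and γ-counted and expressed as %ID/g, n = 4 per group. A blocking group was coinjected with 330 μg c(RGDyK) and examined at 2.5 h.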

Series [1] deals with U87MG tumor-bearing mice. The series is described as follows: Biodistribution study. It counts as in vivo, mouse. The note with it: U87MG xenograft nude mice, i.v., 2.5 h p.i., mean ± SD n = 4. Put shortly:
as §1

A short description of series [2]: Small animal PET imaging quantification. The following applies: mouse, tumor, iv, 3.7 MBq, total radioactivity. It counts as in vivo, mouse. Put shortly: (§2)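 Female nude mice carried s.c. U87MG shoulder xenografts of 0.5–1 cm, n = 4 per group. About 3.7 MBq (100 μCi) of radiotracer was given via tail vein, with or without ~330 μg c(RGDyK) coinjected. Mice were scanned on a small-animal PET at 0.5, 1 and 2 h p.i. under isoflurane (5% induction, 2% maintenance in 100% O2). Images were reconstructed by OSEM 2D and regional uptake quantified as %ID/g.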

For series [3], the system named is U87MG tumor-bearing mice. The series is described as follows: Small animal PET imaging quantification. It counts as in vivo, mouse. The following applies: U87MG xenograft mice, within 2 h p.i. Summed up:
as §2

A further series concerns U87MG cells. Kind of series: U87MG cell uptake assay. The following applies: for cell uptake (% of added radioactivity): 37 kBq/well, mean ± SD, triplicate. It counts as cell-based, human. Put shortly: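 U87MG cells were grown in high-glucose DMEM with 10% FBS and 1% pen-strep (37 °C, 5% CO2) and trypsinised at 70–80% confluence. Cells (1 × 10^5/well) attached overnight and were PBS-washed, then exposed to 37 kBq radiotracer per well in medium ± 2 μg/well c(RGDyK) at 37 or 4 °C for 15–120 min. Cells were washed, lysed in 1.0 M NaOH and γ-counted as % added activity. Two experiments, triplicate wells.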

Series [4] can be described thus: In vitro stability in PBS buffer. It counts as physicochemical. The following applies: 0.01 M PBS pH 7.4, 1 h, room temperature, 3.7–5.55 MBq, radio-HPLC. Summed up: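 The radiotracer was reconstituted in PBS and sterile-filtered (0.22 μm) before incubation. After incubation, samples were analysed by radio-HPLC. Percent intact peptide was obtained by quantifying the peaks for intact peptide and for degradation products.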

The subject of the next series is integrin αvβ5. The note with it: cited from earlier work.
Another series deals with integrin α5β1. The following applies: cited from earlier work.
Another series has as its target integrin αvβ3 (Homo sapiens, UniProt P05106+P06756). The following applies: cited from earlier work.
For another series, the system named is integrin αiibβ3. The following applies: cited from earlier work.
For series [5], the system named is integrin αvβ3 (U87MG cells). The following applies: read-out: U87MG IC50; binding to U87MG cells; ref 22 and 23; cited from earlier work.

Chain of integrin αvβ3 (P06756 31-889): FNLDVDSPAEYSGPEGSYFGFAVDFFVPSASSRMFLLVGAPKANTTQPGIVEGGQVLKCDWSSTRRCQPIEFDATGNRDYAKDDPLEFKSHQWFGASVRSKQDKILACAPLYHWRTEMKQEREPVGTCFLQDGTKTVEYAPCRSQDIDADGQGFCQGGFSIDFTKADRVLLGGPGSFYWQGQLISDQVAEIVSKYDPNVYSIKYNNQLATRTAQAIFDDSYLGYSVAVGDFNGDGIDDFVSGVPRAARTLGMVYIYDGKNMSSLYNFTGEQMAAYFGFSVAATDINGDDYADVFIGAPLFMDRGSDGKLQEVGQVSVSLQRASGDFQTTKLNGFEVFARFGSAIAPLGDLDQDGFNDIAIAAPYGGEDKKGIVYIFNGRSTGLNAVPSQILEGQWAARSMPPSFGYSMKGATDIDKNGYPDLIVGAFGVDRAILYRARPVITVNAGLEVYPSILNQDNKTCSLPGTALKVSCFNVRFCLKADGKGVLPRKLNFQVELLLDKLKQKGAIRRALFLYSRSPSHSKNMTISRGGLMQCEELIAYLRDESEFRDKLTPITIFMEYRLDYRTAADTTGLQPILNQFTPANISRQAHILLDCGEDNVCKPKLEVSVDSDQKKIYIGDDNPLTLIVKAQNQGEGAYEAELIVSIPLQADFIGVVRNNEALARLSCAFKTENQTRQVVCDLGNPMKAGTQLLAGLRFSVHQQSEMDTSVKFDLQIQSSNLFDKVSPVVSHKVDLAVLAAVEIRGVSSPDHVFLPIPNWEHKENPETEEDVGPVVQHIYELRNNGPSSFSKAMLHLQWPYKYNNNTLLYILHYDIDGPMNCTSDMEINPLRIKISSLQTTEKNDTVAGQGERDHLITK
Chain of integrin αvβ3 (P06756 891-992): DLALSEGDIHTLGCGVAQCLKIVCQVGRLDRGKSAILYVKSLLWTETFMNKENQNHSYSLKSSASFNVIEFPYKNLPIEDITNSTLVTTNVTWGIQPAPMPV
Chain of integrin αvβ3 (P05106 27-718): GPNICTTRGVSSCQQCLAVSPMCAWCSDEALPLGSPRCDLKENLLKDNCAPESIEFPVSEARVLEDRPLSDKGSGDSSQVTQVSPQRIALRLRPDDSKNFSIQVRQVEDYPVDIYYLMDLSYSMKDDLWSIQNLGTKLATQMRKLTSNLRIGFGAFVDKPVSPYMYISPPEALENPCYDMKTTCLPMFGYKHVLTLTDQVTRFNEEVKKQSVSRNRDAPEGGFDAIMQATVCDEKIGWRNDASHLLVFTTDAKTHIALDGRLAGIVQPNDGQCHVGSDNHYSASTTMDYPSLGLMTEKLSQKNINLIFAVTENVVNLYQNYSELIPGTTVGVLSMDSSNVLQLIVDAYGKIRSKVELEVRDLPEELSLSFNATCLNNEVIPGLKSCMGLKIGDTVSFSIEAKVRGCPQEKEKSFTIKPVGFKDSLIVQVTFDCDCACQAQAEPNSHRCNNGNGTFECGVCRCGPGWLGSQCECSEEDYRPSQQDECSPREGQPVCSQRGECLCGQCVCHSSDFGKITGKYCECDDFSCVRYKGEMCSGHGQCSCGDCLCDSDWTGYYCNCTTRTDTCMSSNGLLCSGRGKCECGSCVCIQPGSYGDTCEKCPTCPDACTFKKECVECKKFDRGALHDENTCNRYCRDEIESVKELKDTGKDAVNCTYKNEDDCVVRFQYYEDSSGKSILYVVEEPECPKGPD

Regarding `CSCC[C@@H]1NC(=O)[C@H](CC(=O)O)NC(=O)CNC(=O)[C@H](CCCNC(=N)N)NC(=O)[C@H](C)NC(=O)[C@H](CCC(=O)O)NC(=O)[C@H](CCCNC(=N)N)NC(=O)[C@@H]2CSSC[C@@H]3NC(=O)[C@H](CO)NC(=O)[C@H]([C@@H](C)O)NC(=O)[C@@H]4CCCN4C(=O)[C@H](C)NC(=O)[C@H](Cc4c[nH]c5ccccc45)NC(=O)[C@H](CC(=O)O)NC(=O)CNC(=O)[C@H](CCCNC(=N)N)NC(=O)CNC(=O)[C@H](CCC(N)=O)NC(=O)[C@@H]4CCCN4C(=O)[C@@H](NC(=O)CNC(=O)C(C)F)CSSC[C@H](NC(=O)CNC(=O)[C@H](C)NC(=O)[C@H](CC(C)C)NC(=O)[C@H](CSSC[C@@H](C(=O)NCC(N)=O)NC(=O)[C@H]([C@@H](C)O)NC(=O)[C@H](CCCNC(=N)N)NC(=O)[C@@H]4CCCN4C1=O)NC(=O)[C@H](CC(=O)O)NC(=O)[C@H](CO)NC(=O)[C@H](CC(=O)O)NC(=O)[C@H](CCC(N)=O)NC(=O)[C@H](CO)NC3=O)C(=O)N[C@@H](C(C)C)C(=O)N2` (stereo partly shown) [^18F-FP–3-4A], the tissue to tissue ratio at 0.5 h turned out to be 5.94 ± 0.94 in “Biodistribution study” (tumor and blood); 0.57 ± 0.19 in “Biodistribution study” (tumor and kidney); 5.55 ± 0.63 in the series “Biodistribution study” (tumor and liver); 2.22 ± 0.45 in the series “Biodistribution study” (tumor and lung); 10.8 ± 1.52 in the series “Biodistribution study” (tumor and muscle); 12 ± 1.94 in “Biodistribution study” (tumor and pancreas). In addition, in the series “Biodistribution study” (tumor and spleen), the tissue to tissue ratio at 0.5 h was found to be 4.28 ± 0.4. In addition, the tissue to tissue ratio at 1 h in the series “Biodistribution study” (tumor and blood) was determined as 4.39 ± 0.82; in the series “Biodistribution study” (tumor and kidney) it was 0.6 ± 0.12; in “Biodistribution study” (tumor and liver), 5.69 ± 0.88; in the series “Biodistribution study” (tumor and lung), 1.44 ± 0.31; in the series “Biodistribution study” (tumor and muscle), 10.1 ± 1.22; in “Biodistribution study” (tumor and pancreas), 6.06 ± 0.54. Moreover, the tissue to tissue ratio at 1 h in the series “Biodistribution study” (tumor and spleen) turned out to be 2.63 ± 0.32. Also, the tissue to tissue ratio at 2.5 h turned out to be 3.12 ± 0.55 in “Biodistribution study” (tumor and blood); 0.72 ± 0.15 in “Biodistribution study” (tumor and kidney); 3.15 ± 0.74 in “Biodistribution study” (tumor and liver); 1.64 ± 0.01 in the series “Biodistribution study” (tumor and lung); 3.47 ± 0.07 in the series “Biodistribution study” (tumor and muscle); 3.96 ± 1.24 in “Biodistribution study” (tumor and pancreas). The tissue to tissue ratio at 2.5 h in the series “Biodistribution study” (tumor and spleen) was found to be 1.83 ± 0.16. The same compound displayed a liver uptake in the series with U87MG tumor-bearing mice [1] of 0.29 % ID/g. In addition, in [2], the tissue uptake at 0.5 h worked out at 3.87 ± 0.66 %ID/g. For the same compound, in the series with U87MG tumor-bearing mice [3], the “in vivo defluorination (bone uptake on PET)” value was “no observable defluorination”. Besides, the “accumulation in cells at 37 °C compared to 4 °C” value with U87MG cells is recorded as 2–3 fold. Besides, the “inhibition of cell uptake by excess c(RGDyK)” value in the series with U87MG cells (4 °C, 1 h, 2 μg/well c(RGDyK)) turned out to be 31.82%. The “cell uptake (% of added radioactivity)” value is listed as 0.32 ± 0.02% in the series on U87MG cells (4 °C, 15 min); 0.41 ± 0.11% in the series on U87MG cells (4 °C, 30 min); 0.44 ± 0.05% with U87MG cells (4 °C, 60 min); 0.51 ± 0.04% in the series on U87MG cells (4 °C, 120 min); 0.71 ± 0.07% with U87MG cells (37 °C, 15 min); 0.90 ± 0.04% in the series with U87MG cells (37 °C, 30 min). The “cell uptake (% of added radioactivity)” value in the series with U87MG cells (37 °C, 60 min) is given as 1.44 ± 0.04%; in the series with U87MG cells (37 °C, 120 min), 1.50 ± 0.07%. For the same compound, the “intact probe after incubation in PBS” value in [4] is reported as “completely intact”.

For `CSCC[C@@H]1NC(=O)[C@H](CC(=O)O)NC(=O)CNC(=O)[C@H](CCCNC(=N)N)NC(=O)[C@H](C)NC(=O)[C@H](CCC(=O)O)NC(=O)[C@H](CCCNC(=N)N)NC(=O)[C@@H]2CSSC[C@@H]3NC(=O)[C@H](CO)NC(=O)[C@H]([C@@H](C)O)NC(=O)[C@@H]4CCCN4C(=O)[C@H](C)NC(=O)[C@H](Cc4c[nH]c5ccccc45)NC(=O)[C@H](CC(=O)O)NC(=O)CNC(=O)[C@H](CCCNC(=N)N)NC(=O)CNC(=O)[C@H](CCC(N)=O)NC(=O)[C@@H]4CCCN4C(=O)[C@@H](NC(=O)CN)CSSC[C@H](NC(=O)CNC(=O)[C@H](C)NC(=O)[C@H](CC(C)C)NC(=O)[C@H](CSSC[C@@H](C(=O)NCC(N)=O)NC(=O)[C@H]([C@@H](C)O)NC(=O)[C@H](CCCNC(=N)N)NC(=O)[C@@H]4CCCN4C1=O)NC(=O)[C@H](CC(=O)O)NC(=O)[C@H](CO)NC(=O)[C@H](CC(=O)O)NC(=O)[C@H](CCC(N)=O)NC(=O)[C@H](CO)NC3=O)C(=O)N[C@@H](C(C)C)C(=O)N2` [3-4A] (H-GCPQGRGDWAPTSCSQDSDCLAGCVCREARGDMPRTCG-NH2; disulfide 2-24, 14-26, 20-37; C-terminus assumed), the “binding affinity to integrin αvβ5” value in the series on integrin αvβ5 is “high binding affinity”. For the same compound, the “binding affinity for integrin α5β1” value in the series with integrin α5β1 is given as “lower affinity”. Moreover, the “binding affinity to integrin αvβ3” value at integrin αvβ3 is recorded as “high binding affinity”. For the same compound, the “binding affinity for integrin αiibβ3” value in the series with integrin αiibβ3 is on record as “lower affinity”. The concentration for half-maximal inhibition (IC50) in series [5] was 5 ± 2 nM.

The term tissue uptake denotes the percentage of the injected dose found per gram of tissue. By IC50 is commonly meant the point on the concentration scale where inhibition reaches its midpoint.
